Mdm2 MdmX PPI – disrupts the human Mdm2-MdmX interaction | O15151+Q00987 | SaOS-2 split-luciferase Mdm2/MdmX complementation, luminescence | inhibition, % at 8 µM | 330,000 compounds, 3% hits | AID 485346;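 active = inhibition of at least 50% at 8 µM in the primary screen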
Beta cell apopt – blocks beta cell apoptosis | INS-1E cytokine-induced death, ATP luminescence, 48 h; percent of positive-control rescue, neutral wells zero | protection from apoptosis, % (test concentration not listed) | 300,000 compounds, 0.8% hits | AID 435005;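 active = Every replicate reaches about 75%, or at least half do and their mean reaches it too, limit read from the data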;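 note: 0% = cytokine-treated negative control wells and 100% = positive control rescue; higher means more ATP so stronger rescue from cytokine killing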
SKKanGAS inh – blocks kanamycin growth of S. pyogenes SKKanGAS strain | BacTiter-Glo, 6 h | 300,000 compounds, 1.3% hits | inhibition, % at 7.5 µM | AID 1662;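 active = mean replicate score, as percent of positive control median, at least 50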;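 note: strain carries kanamycin resistance gene driven by streptokinase promoter and grows in 40 µg/ml kanamycin; loss of luminescence reflects streptokinase promoter inhibition or plain growth inhibition; 0% = median of DMSO wells and 100% = positive control at its reference dose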
L major viab – Leishmania major promastigote growth inhibition; Leishmania major promastigotes, resazurin fluorescence viability; inhibition, % at 10 µM; 200,000 compounds, 9% hits; AID 1063; in the data active = inhibition above about 50%;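 note: promastigotes grown with compound for 44 hours at 28 °C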
T cruzi repl – blocks replication of Trypanosoma cruzi; inhibition, % (concentration not given with the values); AID 1885; T. cruzi beta-gal in NIH3T3, luminescence, 90 h; 300,000 compounds, 1.4% hits;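 active = mean inhibition across valid replicates above about 55%, limit read from the data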;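 note: signal also drops with host cell toxicity which is not excluded here; 0% = plate median of DMSO wells and 100% = zero luminescence signal; higher percent means less beta-gal luminescence so fewer parasites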
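Read-out: Parasite load inhibition, % | Test system: Mouse NIH/3T3 fibroblasts infected with β-gal-expressing T. cruzi Tulahuen C4 | Amount: 5,000 cells/well | Medium: DMEM, 2% fetal bovine serum | Signal: GalScreen β-gal luminescence, detergent lysis, 60 min | Timing: 3 h attach, ≥90 h co-culture | Also added: Tulahuen C4 trypomastigotes, 5000/well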
CSC inhib – blocks cancer stem cells; cancer stem cell-like cells viability, luminescence; inhibition, % at 7.5 µM; 300,000 compounds, 1.1% hits; AID 2717; in the data active = inhibition above about 75%; tested in HMLE shEcad cells
* marks the source's active call; other numbers are inactive results; nt = no result given. An excerpt weighted towards active compounds, which were near 9.4% of everything screened.

SMILES	Mdm2 MdmX PPI	Beta cell apopt	SKKanGAS inh	L major viab	T cruzi repl	CSC inhib
O=[N+]([O-])c1ccc(N2CCNCC2)cc1NCc1ccco1	10.5	-3.2	2.2	100.6*	4.8	8.8
CC(OC(=O)c1cn(C)c2ccccc12)C(=O)N(C)c1ccccc1 (stereo unspecified)	10.0	nt	nt	nt	nt	nt
O=C(CN1CC=C(c2ccccc2)CC1)Nc1c(Cl)cccc1Cl	-30.5	-2.4	-6.2	5.1	23.6	9.8
CCOC(=O)c1c(NC(=O)C(c2ccccc2)c2ccccc2)sc2c1C1CCN2CC1	44.4	52.0	22.3	100.4*	54.8*	81.5*
Cc1cc(Cl)ccc1C(=O)C1CCCN(Cc2ccon2)C1 (stereo unspecified)	-9.0	-1.1	-25.8	47.6	0.5	-3.1
COc1cccc(C(=O)C2CCCN(Cc3cccc(C)n3)C2)c1 (stereo unspecified)	8.0	6.7	32.9	29.3	15.1	2.5
CCCCCCOc1ccc(CN2CCN(CC)CC2)cc1	25.4	6.9	8.5	97.1*	65.0*	72.9
COc1ccccc1CCNC1CCC(C)CC1 (stereo unspecified)	-18.1	2.3	-3.0	76.7*	-4.8	10.0
CC(NC1=NCCS1)c1ccccc1 (stereo unspecified)	15.1	8.2	-3.6	-0.3	-13.4	-11.8
O=[N+]([O-])c1ccc(-[n+]2c(-c3ccccc3)cc(-c3ccccc3)cc2-c2ccccc2)cc1	15.0	nt	-4.8	nt	56.7*	0.2
O=C(NC1CCCCC1)Oc1cc2oc(=O)sc2cc1Cl	12.7	3.4	3.8	nt	-33.8	0.1
CC1=C(/C=C/c2ccccc2)CCN(C)C1	-26.5	-2.2	5.5	98.6*	26.8	nt
Cc1nn(Cc2ccccc2Cl)c(C)c1C(=O)OCC(=O)N1CC(C)OC(C)C1 (stereo unspecified)	-0.1	-3.5	-2.3	-7.3	-8.0	-14.5
Cc1ccsc1C(=O)C1CCCN(Cc2ccc(-n3cccn3)cc2)C1 (stereo unspecified)	-12.7	-5.2	-4.2	-0.7	61.4*	-4.9
Cc1ccc(NS(=O)(=O)c2ccc(OCC(=O)N3CCN(C)CC3)cc2)cc1	14.6	nt	20.6	nt	46.3	24.1
CC(C)c1cc(Br)c(NC(=O)Nc2cccnc2)c(Br)c1	5.2	-5.0	23.0	nt	-4.7	-4.6
CCOC(=O)c1c(-n2c(C)cc(C=C3C(=O)NC(=S)NC3=O)c2C)sc2c1CCCC2	-5.7	-4.1	15.6	100.2*	-13.7	-4.0
CCOP(=O)(OCC)c1ccc(OP(=O)(c2cccc([N+](=O)[O-])c2)c2cccc([N+](=O)[O-])c2)cc1	3.8	1.2	4.6	nt	0.9	-5.5
COc1ccccc1NC(=O)c1cn(CCC#N)nc1-c1cccc(Cl)c1	-10.6	0.9	8.0	nt	5.5	-9.0
O=S(=O)(c1ccc(Cl)cc1)N1CC1c1ccccc1 (stereo unspecified)	7.7	0.0	-8.0	45.9	-2.3	-8.3
CCN1CCN(Cc2cccnc2)CC1	4.1	-0.6	-19.1	nt	-1.5	3.0
CCN(CC)CCNC(=O)c1c(O)c2ccccc2n(Cc2ccccc2)c1=O	6.7	nt	2.2	89.5*	9.0	23.8
COc1cccc(C(=O)C2CCCN(Cc3ccc4nsnc4c3)C2)c1 (stereo unspecified)	-5.0	1.6	0.2	87.4*	0.7	6.5
CCC(=O)OC1(Cc2ccc(CC)cc2)CC(C)N(C)CC1C (stereo unspecified)	4.8	-4.9	-9.5	nt	14.1	-12.9
CC(C)(C)C(O)C(Oc1ccc(Cl)cc1)n1cncn1 (stereo unspecified)	11.9	nt	2.6	82.1*	59.8*	7.2
C#CCOC(=O)C1=CCCN(C)C1	-0.2	-6.7	nt	nt	nt	-2.4
CCC1(OC(=O)CN)C(=O)OCc2c1cc1n(c2=O)Cc2cc3ccccc3nc2-1 (stereo unspecified)	nt	92.3*	2.6	nt	60.9*	54.7
C[C@]12CCC3C(CCC4=C/C(=N/OCC(=O)NC(CCC(=O)O)C(=O)O)CC[C@@]43C)C1CCC2O (stereo partly specified)	-1.0	0.4	1.0	nt	-7.5	-3.6
COc1ccc(NS(=O)(=O)c2ccc(OCC(=O)N3CCN(C)CC3)cc2)cc1Cl	18.2	-4.1	-0.5	nt	57.7*	3.3
Cc1ccc(-c2nc3ccccc3c(=O)n2-c2ccncc2)cc1	-8.3	-2.2	1.7	-3.5	5.9	-2.7

High-throughput results as filed in PubChem.
